Tn7 DDE FP: inhibitors of Tn7 peptide binding to fibrin DD(E), primary screen, biochemical, fluorescence polarization, human fibrin, Tn7 probe; Fibrinogen beta chain (Homo sapiens), P02675; FP displacement of FITC-Tn7 peptide from fibrin DD(E); 0% = median of compound wells per plate; inhibition, % at 8.3 µM; actives 0.13% (n = 370,000); AID 720508, 2013;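 active means inhibition above the mean of compounds falling within the control limits plus 3 SD of them, cut at about 14% in these data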;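 further: 0% = plate median of compound wells and 100% = 10 µM Aha-Tn7 peptide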
Target sequence (P02675 whole entry, looked up): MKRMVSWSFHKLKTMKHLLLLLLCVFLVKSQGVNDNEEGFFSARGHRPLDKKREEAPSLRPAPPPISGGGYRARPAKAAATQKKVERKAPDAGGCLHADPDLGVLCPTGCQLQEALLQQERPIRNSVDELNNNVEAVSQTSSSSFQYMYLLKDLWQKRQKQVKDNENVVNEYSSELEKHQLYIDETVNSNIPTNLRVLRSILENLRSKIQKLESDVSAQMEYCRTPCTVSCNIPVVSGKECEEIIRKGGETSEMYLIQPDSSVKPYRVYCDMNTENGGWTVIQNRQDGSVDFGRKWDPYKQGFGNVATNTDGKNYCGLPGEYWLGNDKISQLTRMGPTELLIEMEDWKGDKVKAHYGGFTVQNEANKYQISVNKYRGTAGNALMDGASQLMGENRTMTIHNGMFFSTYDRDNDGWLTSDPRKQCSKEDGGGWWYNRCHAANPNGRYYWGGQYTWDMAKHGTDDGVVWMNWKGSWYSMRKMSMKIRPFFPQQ
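Assay system: human fibrin DD(E). Input: DD(E) 2 µM final. Medium: Tris buffer with calcium and detergent, pH 7.8. Compound dosing: single point at 8.3 µM. Timing: 10 min plus 3 h, room temperature. Technique: fluorescence polarization of the labelled Tn7 tracer. Read-out: percent inhibition. Replicates: singlicate testing.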
proKLK7 act: proKLK7 zymogen activators, primary screen, biochemical, fluorescence intensity. Kallikrein-7 (Homo sapiens), P49862. purified proKLK7, EDANS-DABCYL substrate fluorescence; 100% is mature enzyme control, 0% vehicle. activation, % at 7 µM. actives 0.9% (n = 370,000);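 active means activation above the mean of all tested compounds plus 3 SD, computed per campaign excluding outliers beyond control limits, cut at about 13% in these data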
CRFR2-BP antag: antagonists of CRF-BP/CRF-R2 complex, primary screen, cell-based, HEK293, calcium dye fluorescence, uHTS; actives 0.59% (n = 350,000); CRF-induced calcium fluorescence; inhibition, % at 11.8 µM;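 active means inhibition of the ligand-induced calcium signal above about 50% at the single tested concentration, limit read from the data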
CendR NRP1 mod: modulators of CendR peptide binding to NRP-1, primary screen, biochemical, fluorescence polarization, uHTS; AID 602438, 2012; inhibition, % at 25 µM; FAM-RPARPAR peptide binding to NRP-1; Neuropilin-1 (Homo sapiens), O14786; actives 0.85% (n = 360,000);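 active means inhibition or corrected inhibition above about 18%, plus a signal ratio from 0.5 to 1.5, limit read from the data, passing the limit was not always enough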
Tn6 DDE FP: inhibitors of Tn6 peptide binding to fibrin DD(E), primary screen, biochemical, fluorescence polarization, human fibrin, Tn6 probe; Fibrinogen beta chain (Homo sapiens), P02675; Fibrin DD(E) TRITC-Tn6 fluorescence polarization displacement; inhibition, % at 8.3 µM; actives 0.21% (n = 370,000); AID 720509, 2013;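 active means inhibition above a per-campaign cutoff: mean of compounds within control limits plus 3 SD, cut at about 15% in these data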;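 further: 0% = median of all compound wells on the plate and 100% = blocking peptide control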
CRFBP-R2 agonist: agonists of CRF-BP/CRF-R2 complex, primary screen, cell-based, HEK293, calcium dye fluorescence, uHTS | CRF-binding protein / CRF receptor 2 complex (human) | calcium dye fluorescence (FLIPR); percent of saturating CRF peptide response | activation, % at 13.2 µM | actives 0.46% (n = 350,000) | AID 588473, 2011;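 active means activation of at least 50%, plus an integration ratio under a set limit after plate pattern correction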;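 further: plate controls were neutral control wells without compound for no effect and CRF at EC100 for full effect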
KLK7 act conf: proKLK7 zymogen activators, confirmation, biochemical, fluorescence intensity, triplicate; purified proKLK7, EDANS-DABCYL substrate fluorescence; scaled: vehicle 0, mature enzyme 100; activation, % at 7 µM; shares compounds with proKLK7 act; AID 686949, 2013; actives 68% (n = 3,200);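 active means activation, as change over the incubation, above the mean of all tested compounds plus 3 SD, cut at about 13% in these data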
EDANS interfere: EDANS-DABCYL substrate optical interference, artefact control for kallikrein-7 zymogen activator project, biochemical, fluorescence intensity, high throughput; shares compounds with proKLK7 act; no enzyme, 4 h; solvent 0%, active enzyme control 100%; activation, % at 7 µM; actives 80% (n = 3,200);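 active means activation above the all-compound mean plus 3 SD, ignoring values outside control-based bounds, cut at about 4.8% in these data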;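 further: value is the 4 h activation minus the activation read at time zero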
Numbers without * were called inactive; nt = no result shown. An excerpt weighted towards active compounds, which were near 2.9% of everything screened.

SMILES	Tn7 DDE FP	proKLK7 act	CRFR2-BP antag	CendR NRP1 mod	Tn6 DDE FP	CRFBP-R2 agonist	KLK7 act conf	EDANS interfere
NNC(=O)c1cc(-c2cccs2)nc2ccccc12	1	-30	-6	-6	9	-1	nt	nt
CCCCN(CC)CCNC(=O)c1cc2c(=O)n(C)c3ccccc3c2s1	4	19*	-2	-2	9	0	1	-2
Cc1ccc(C)n1NC(=O)c1ccccc1[N+](=O)[O-]	4	0	-19	-1	9	1	nt	nt
COc1ccc(/C=C(\C)C(=O)c2c(C)cc(C)[nH]c2=O)cc1	5	0	15	8	1	-1	nt	nt
COCCn1c(N)c(C#N)c2nc3ccccc3nc21	3	62*	19	-8	6	-1	60*	72*
Cc1sc2nc3ccc(NCc4ccco4)nn3c(=O)c2c1C	-3	17*	5	-23	-2	-4	74*	70*
Cc1c(C)c2c(OCC(=O)O)cc3c(c2oc1=O)CCC(C)(C)O3	0	33*	-8	-3	-8	0	61*	73*
Cc1c(C)c2c(OCC(=O)NCC(=O)NCC(=O)O)cc3c(c2oc1=O)CCC(C)(C)O3	4	57*	24	4	5	0	79*	79*
COc1ccc(CC(=O)OCc2cc3ccc(C)cc3[nH]c2=O)cc1	2	0	-18	0	6	2	nt	nt
Cc1ccc(-c2cc(C(=O)NCc3ccco3)c3ccccc3n2)o1	4	18*	5	-4	-5	-1	-11	-2
COc1ccc2ccccc2c1C=Nn1c(-c2n[nH]c3c2CCC3)n[nH]c1=S	-1	-1	nt	nt	2	nt	nt	nt
O=c1c2ccccc2n(CC(O)CN2CCCCC2)c2ccccc12 (stereo not drawn)	-7	34*	-19	5	5	0	29*	29*
Cc1c(O)ccc2c(CC(=O)N[C@@H](Cc3ccccc3)C(=O)O)cc(=O)oc12	-5	36*	-3	-2	-3	2	65*	61*
CCCCCCCCN1C(=O)N2Cc3ccccc3C2CS1(=O)=O (stereo not drawn)	0	1	nt	nt	4	nt	nt	nt
C=C(C)Cn1c2ccc(NC(=O)NCc3ccc(F)cc3)cc2c(=O)n1C	-2	30*	nt	3	-12	nt	10	15*
O=c1cc(N2CCN(c3cccc(Cl)c3Cl)CC2)[nH]c(=O)n1C1CCCCC1	-6	nt	nt	nt	3	nt	nt	nt
CN(c1ccc(NC(=O)Cc2cn(C)c3ccccc23)cc1)c1ccccn1	-6	1	nt	nt	-7	nt	nt	nt
O=c1c(-c2cccs2)nc2ccccc2n1C(c1ccccn1)c1nc2ccccc2[nH]1 (stereo not drawn)	-4	17*	nt	12	-10	nt	13	14*
COc1ccc(-c2cc(-c3ccccc3)nc(SC(C)C(=O)O)c2C#N)cc1 (stereo not drawn)	2	1	34	-21	4	-5	nt	nt
COc1ccc(C=CC(=O)c2ccc([N+](=O)[O-])cc2)cc1	3	0	-3	-19	-4	10	nt	nt
Cc1cc(NCC2CCCO2)n2c(nc3ccccc32)c1C#N (stereo not drawn)	5	16*	-1	-14	3	0	44*	34*
O=C(O)c1cc(-c2ccco2)nc2ccccc12	0	21*	5	-22	5	1	16*	16*
CCN(CC)CCNC(=O)c1cc2c(=O)n(C)c3ccccc3c2s1	2	27*	0	18	6	0	-10	-18
CNc1ccc(/C=C\CCCO)cn1	2	16*	nt	23	4	nt	15*	18*
O=C(Nc1ccc(Cl)cc1)N1CCN(Cc2nc3ccccc3c(=O)[nH]2)CC1	-2	0	nt	nt	4	nt	nt	nt
SMILES	Tn7 DDE FP	proKLK7 act	CRFR2-BP antag	CendR NRP1 mod	Tn6 DDE FP	CRFBP-R2 agonist	KLK7 act conf	EDANS interfere
CC(=O)NC(CC(=O)Nc1ccc(S(=O)(=O)N2CCCC2)cc1)c1ccccc1 (stereo not drawn)	0	1	-17	5	5	-2	nt	nt
COc1ccccc1N1CCN(C2=Nc3cccc4cccc2c34)CC1	3	3	-32	-51	4	5	nt	nt
CCN=C1NC(c2ccc(Cl)cc2)C(C(=O)OC)=C(C)N1Cc1cccc(C(F)(F)F)c1 (stereo not drawn)	0	0	nt	nt	0	nt	nt	nt
Cc1coc2cc3oc(=O)c(CC(=O)N(C)CC(=O)O)c(C)c3cc12	7	13*	-1	-5	4	-1	14*	17*
COC(=O)[C@]12C[C@H](CC(=O)N3CCCCC3)C(=O)N(CCC3=CCCCC3)C1=C[C@H](C1CCCC1)O[C@@H]2C	6	0	nt	nt	-14	nt	nt	nt
C[C@@H]1COc2cc(N3CCCCC3)ccc2S(=O)(=O)N1	2	0	nt	nt	0	nt	nt	nt
COCCCNC(=O)C[C@H]1C[C@H](C(=O)N2CCOCC2)[C@@]2(C)c3[nH]c4cc(-c5ccco5)ccc4c3CCN2C1=O	-15	82*	6	-15	-9	0	95*	130*
Cc1cc(C)c2c(N)c(C(=O)NN3CC(=O)N(c4ccccc4)CC3=O)sc2n1	-2	109*	2	4	-2	-2	32*	38*
CN1CC=C2C(C#N)=C(N)C(C#N)(C#N)C(c3ccsc3)C2C1 (stereo not drawn)	5	15*	-15	63	15	32	57*	55*
O=C([C@@H]1C[C@H]1c1ccccc1)N1CCC(Oc2cccnc2)CC1	2	1	nt	nt	-3	nt	nt	nt

Screening data deposited in PubChem BioAssay by several laboratories.
